KCC2 mod – KCC2 cotransporter modulators, thallium flux, primary screen, cell-based, HEK293 KCC2, FluoZin-2 fluorescence, MLSMR | KCC2 cells, thallium flux FluoZin-2 fluorescence | Solute carrier family 12 member 5 (Homo sapiens), Q9H2X9 | B-score of Tl+ flux slope (higher = more flux/activation; lower = inhibition) at 10 µM | actives 2.2% (n = 190,000) | AID 1456, 2008;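 active = thallium flux slope and its plate-corrected score both differing from the plate sample mean at a set confidence after two filtering rounds, in either direction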;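 note: slope of fluorescence scaled to starting intensity during 10 to 20 s after thallium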
Target sequence (Q9H2X9 whole entry, looked up): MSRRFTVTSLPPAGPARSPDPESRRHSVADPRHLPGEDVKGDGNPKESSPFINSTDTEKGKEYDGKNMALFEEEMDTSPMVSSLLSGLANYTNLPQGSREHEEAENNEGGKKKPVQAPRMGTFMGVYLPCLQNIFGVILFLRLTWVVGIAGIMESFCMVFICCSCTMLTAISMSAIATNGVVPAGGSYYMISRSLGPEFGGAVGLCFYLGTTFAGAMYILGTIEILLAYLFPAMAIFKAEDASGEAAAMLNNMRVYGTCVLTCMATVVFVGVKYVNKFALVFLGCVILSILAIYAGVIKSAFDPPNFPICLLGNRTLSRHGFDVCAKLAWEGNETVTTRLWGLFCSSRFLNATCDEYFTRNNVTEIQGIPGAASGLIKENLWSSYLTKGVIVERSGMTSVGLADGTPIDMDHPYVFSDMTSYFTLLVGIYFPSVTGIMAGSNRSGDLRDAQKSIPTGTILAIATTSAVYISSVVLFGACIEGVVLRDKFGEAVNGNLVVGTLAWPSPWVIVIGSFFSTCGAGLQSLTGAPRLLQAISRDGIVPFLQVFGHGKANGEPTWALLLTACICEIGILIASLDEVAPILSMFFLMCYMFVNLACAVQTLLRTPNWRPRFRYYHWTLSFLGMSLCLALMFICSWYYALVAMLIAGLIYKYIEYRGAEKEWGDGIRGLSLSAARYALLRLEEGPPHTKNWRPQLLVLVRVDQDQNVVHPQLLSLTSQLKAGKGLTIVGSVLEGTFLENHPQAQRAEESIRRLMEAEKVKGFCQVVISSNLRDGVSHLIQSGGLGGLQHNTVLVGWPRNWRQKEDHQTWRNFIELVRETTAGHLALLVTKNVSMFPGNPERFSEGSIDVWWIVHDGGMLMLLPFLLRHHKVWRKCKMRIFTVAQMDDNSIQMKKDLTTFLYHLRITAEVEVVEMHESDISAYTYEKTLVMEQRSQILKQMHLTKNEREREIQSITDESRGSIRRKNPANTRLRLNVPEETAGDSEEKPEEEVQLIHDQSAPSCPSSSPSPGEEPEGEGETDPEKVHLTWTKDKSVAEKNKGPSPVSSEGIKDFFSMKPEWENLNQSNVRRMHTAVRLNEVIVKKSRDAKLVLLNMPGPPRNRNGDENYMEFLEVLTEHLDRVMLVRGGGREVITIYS
KCNQ1 act – potentiators or activators of KCNQ1 channel, primary screen, cell-based, thallium flux, high-throughput; B-score at 10 µM; Potassium voltage-gated channel subfamily KQT member 1 (Homo sapiens), P51787; actives 0.35% (n = 310,000); CHO-K1 KCNQ1, thallium flux FluxOR fluorescence; active compounds read high;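 active = fluorescence ratio B-score, a plate-corrected score, at least three library SD, with initial intensity B-score within 5 SD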
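System: Stable KCNQ1 CHO-K1 line | Incubation: 90 min dye loading and 20 min compound exposure, both at room temperature | Measure: Ratio B score | Medium: Assay buffer for compound exposure, DMSO matched across wells | Compound dosing: Single-concentration screen | Probe or stimulus: K+/Tl+ depolarizing stimulus | Measured by: Kinetic FluxOR fluorescence, 10 s baseline plus 110 s post-stimulus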
KCNK9 block – KCNK9 potassium channel inhibitors, primary screen, HEK293 cells, thallium flux; AID 488922, 2010; Potassium channel subfamily K member 9 (Homo sapiens), Q9NPC2; actives 1.2% (n = 310,000); FluxOR thallium flux fluorescence; active compounds read low; B-score at 10 µM;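 active = ratio B-score over 3 SD below the library mean, with starting fluorescence within 5 SD of its mean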;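 note: negative B-score means less thallium flux so channel inhibition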
KCNK3 inh – human KCNK3 channel inhibitors, primary screen, CHO cells, FluxOR thallium flux, B-score. Potassium channel subfamily K member 3 (Homo sapiens), O14649. actives 0.84% (n = 340,000). B-score at 10 µM. FluxOR fluorescence; active compounds read low. AID 602410, 2012;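 active = B-score under library mean minus 4 SD, starting fluorescence ratio at most library mean plus 5 SD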;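 note: more negative B-score means stronger inhibition of thallium flux through KCNK3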
KCNQ1 inh – inhibitors of human KCNQ1 channel, primary screen, cell-based, thallium flux, high-throughput; AID 2642, 2010; Potassium voltage-gated channel subfamily KQT member 1 (Homo sapiens), P51787; CHO-K1 KCNQ1, FluxOR thallium flux fluorescence; active compounds read high; B-score at 10 µM; actives 1.3% (n = 310,000);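 active = compounds whose thallium flux B-score, printed positive for inhibition, exceeds three library SD while starting fluorescence stays within three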;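 note: channel opened by potassium depolarization with thallium stimulus after 20 min compound exposure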
hERG rescue – hERG rescue from dofetilide block, primary screen, cell-based, CHO-hERG, FluxOR thallium flux, dofetilide IC70 | Voltage-gated inwardly rectifying potassium channel KCNH2 (Homo sapiens), Q12809 | dofetilide IC70 present | activation (rescue from dofetilide block), less the hit threshold, % at 10 µM | actives 0.51% (n = 310,000) | AID 1511, 2009;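 active = activation above the mean of controls blocked by dofetilide plus 5 SD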;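 note: thallium influx through hERG after potassium depolarization seen as dye fluorescence rise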
KCC2 sec1 – KCC2 modulators in sodium-free buffer, confirmation, cell-based, HEK293 KCC2, thallium flux, secondary assay; FluoZin2 fluorescence; active compounds read high; normalised thallium flux (F/F0 slope) at 10 µM; shares compounds with KCC2 mod; actives 15% (n = 3,700); AID 1713, 2009;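 active = thallium flux slope above the same plate's solvent-only control mean plus 3 SD; inconclusive = the two replicate wells disagree; inactive = no significant difference from solvent-only control wells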
KCC2 bumet counter – thallium flux persisting under bumetanide in KCC2 cells, confirmation, counter-screen for KCC2 modulator project, cell-based, HEK293 KCC2, FluoZin2, secondary assay 3; shares compounds with KCC2 mod; HEK293-KCC2 + bumetanide/ouabain; active compounds read high; normalized thallium flux at 10 µM; actives 49% (n = 3,700); AID 1714, 2009;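 active = thallium entry rate above the same plate's blocked-transporter control wells by more than 3 SD; inconclusive = the two repeat wells disagree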;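 note: raw slope of fluorescence over initial fluorescence between 10 and 20 s after thallium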
KCC2 secondary2 – KCC2 modulators without ouabain present, confirmation, cell-based, HEK293 KCC2, thallium flux, FluoZin2, secondary assay 2; shares compounds with KCC2 mod; thallium flux FluoZin2 fluorescence; actives lie on both sides; F/F0 rise rate, 10–20 s post-thallium; normalized thallium flux at 10 µM; actives 23% (n = 3,700); AID 1715, 2009;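 active = thallium flux slope more than 3 SD above or below the plate's solvent-only control mean, mostly below; inconclusive = the two repeat wells disagreed; inactive = no significant shift from solvent-only controls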;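 note: raw slope with 0.1% DMSO as baseline and bumetanide as block control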
HEK counter1 – thallium flux modulation in parental HEK cells, confirmation, counter-screen for KCC2 modulator project, cell-based, counterscreen 1. HEK293 parental cells, thallium flux FluoZin2, ouabain; baseline-ratio fluorescence slope, 10–20 s after thallium. thallium flux rate (normalised fluorescence) at 10 µM. actives 46% (n = 3,700). shares compounds with KCC2 mod;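 active = thallium flux rate significantly above the same plate's solvent-only control wells, beyond their mean plus 3 SD; inconclusive = the two replicate wells gave conflicting results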
KCC2 retest ouab – KCC2 inhibitors and activators, ouabain retest, confirmation, HEK-KCC2 cells; shares compounds with KCC2 mod; HEK293-KCC2, thallium flux FluoZin2 fluorescence; bidirectional: low = inhibitor, high = activator; raw Tl+ flux slope (below DMSO = inhibition, above = activation) at 10 µM; actives 48% (n = 3,700); AID 1717, 2009;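 active = thallium flux slope beyond 3 SD from same-plate DMSO control mean in most replicates, usually higher, sometimes lower; inconclusive = repeat tests gave conflicting results; inactive = no significant difference from controls in most replicates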;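 note: slope of initial-normalized fluorescence between seconds 10 and 20 after thallium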
HEK293 Tl flux2 – native HEK Tl+ uptake effects, second counter-screen – HEK cells, counterscreen 2, counter-screen for KCC2 modulator project, confirmation; thallium flux slope at 10 µM; actives 33% (n = 3,700); HEK293 parental, thallium flux FluoZin-2 fluorescence slope; AID 1718, 2009; shares compounds with KCC2 mod;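 active = thallium flux slope above the same plate's solvent-control mean plus 3 SD in both duplicate wells; inconclusive = duplicate wells that disagreed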;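 note: run without ouabain in cells lacking the KCC2 cotransporter; slope of fluorescence scaled to its starting value between 10 and 20 s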
An asterisk follows results filed as active; i = inactive; ? = inconclusive; . = not tested or not shown. In the library only some 4.1% were active in any assay of this set; here they are far more common.

SMILES	KCC2 mod	KCNQ1 act	KCNK9 block	KCNK3 inh	KCNQ1 inh	hERG rescue	KCC2 sec1	KCC2 bumet counter	KCC2 secondary2	HEK counter1	KCC2 retest ouab	HEK293 Tl flux2
N#Cc1ccc(N)cc1OCCCN1CCCCC1	.	.	.	i	.	.	.	.	.	.	.	.
CCOc1ccc(-c2ncncc2-c2ccc(OC)c(OC)c2)c(O)c1	.	i	i	i	i	-5	.	.	.	.	.	.
CCN(CC)CCNC(C(=O)Nc1cc(C(F)(F)F)ccc1Cl)c1ccccc1 (stereo not drawn)	0.77	i	i	i	i	-14	.	.	.	.	.	.
COc1ccc2cc(C(c3nnnn3C(C)(C)C)N3CCSCC3)c(=O)[nH]c2c1 (stereo not drawn)	0.52	i	i	i	i	-8	.	.	.	.	.	.
CC1(C)CC2(CCO1)OC(=O)CC2C(=O)Nc1cccc2ccccc12 (stereo not drawn)	-0.4	i	i	i	i	-9	.	.	.	.	.	.
CCC(=O)N(c1nnc(SCC(=O)c2ccc[nH]2)s1)C1CC1	.	.	.	i	.	.	.	.	.	.	.	.
CC(/C=N/n1c(-c2ccco2)n[nH]c1=S)=C\c1ccco1	4.7*	i	i	i	i	-6	0.0082	0.027*	0.038	0.018*	0.028*	0.02*
Cc1ccc(/C=N/N2C(=S)SC(C)(C)C2N(O)C(=O)Nc2ccc([N+](=O)[O-])cc2)cc1 (stereo not drawn)	-0.013	i	i	i	i	-9	.	.	.	.	.	.
CC1CCCCN1C(=O)Cn1c(=O)oc2cc(S(=O)(=O)N3CCCC3)ccc21 (stereo not drawn)	.	i	i	i	i	-14	.	.	.	.	.	.
O=C(NC(=S)NNC(=O)c1ccccc1O)c1ccco1	3.5*	i	i	i	i	-23	0.011	0.013*	0.035	?	?	0.011
O=c1cc(CSc2nnnn2-c2ccccc2)nc2scc(-c3ccccc3)n12	-4.7*	i	i	i	i	-7	0.0088	0.0072	0.024*	0.0065	0.013*	0.0094
O=C(O)CC1(CC(=O)Nc2ccccc2Br)CCCC1	.	i	i	i	i	-8	.	.	.	.	.	.
CCC1CCc2[nH]nc(C(=O)O)c2C1 (stereo not drawn)	4.3*	i	i	i	i	1	0.0098	0.007	0.029	0.0066	0.021	0.0098
CN1c2ccccc2Oc2nnc(N3CCN(Cc4ccccc4)CC3)cc21	-4*	i	i	i	i	-18	0.0053	?	0.021*	0.0065	?	0.011
CCOC(=O)C1CCN(CC(=O)Nc2cc(S(=O)(=O)N3CCCCC3)ccc2Cl)CC1	.	.	.	i	.	.	.	.	.	.	.	.
Cc1ccc(-n2ncc3c(SCC(=O)NNC(=O)c4ccco4)ncnc32)cc1	37*	i	i	i	i	1	?	0.041*	?	0.035*	0.035*	0.032*
N#CC(C(=O)NC1CC1)c1nc2ccccc2nc1N1CCCC1 (stereo not drawn)	-0.68	i	i	i	i	-2	.	.	.	.	.	.
O=C(NCc1ccccc1)c1ccc(NC(=O)C2CCC2)cc1	.	.	.	i	.	.	.	.	.	.	.	.
CC(C)c1nc2sc3c(=O)[nH]c(=S)[nH]c3c2c2c1CCC2	-7.9*	21*	i	.	i	-3	0.016	0.0063*	?	0.0051*	0.0094*	?
COc1ccc(C(=O)C2CCCN(C(=O)c3cccnc3SC)C2)c(C)c1 (stereo not drawn)	1.1	i	i	i	i	-16	.	.	.	.	.	.
Cc1ccccc1OCCC(=O)OCC(=O)NNC(=O)c1cccs1	.	.	.	i	.	.	.	.	.	.	.	.
CC(=O)NC(C)C(=O)OCC(=O)c1ccc(-c2ccccc2)cc1 (stereo not drawn)	-4.1*	i	i	i	i	-7	0.0072	0.0051	?	0.0079	0.018	0.012
CCOC(=O)c1ccc(S(=O)(=O)N2CCN(C/C=C/c3ccccc3)CC2)cc1	.	.	.	i	.	.	.	.	.	.	.	.
COc1ccccc1N1CCN(C(=S)NC(=O)/C=C/c2ccccc2)CC1	6.7*	i	i	i	i	-5	0.0059	0.011*	0.034	0.014*	?	0.014*
Cc1ccc(/C=N/NC(=O)c2cccc([N+](=O)[O-])c2)o1	5.5*	i	i	i	i	-8	0.01	0.011*	0.033	0.012*	0.023	0.011
N=c1c2c(n(Cc3ccc(Cl)c(Cl)c3)c3c1CCC3)CCCC2	.	i	i	i	i	-14	.	.	.	.	.	.
COc1ccc(CC(=O)N/N=C\c2cc(Br)c(O)c(Br)c2)cc1	.	i	i	i	i	-8	.	.	.	.	.	.
CC(C)N(C(=O)[C@H]1C[C@H](CC(=O)NCCc2ccccn2)C(=O)N2CCc3c([nH]c4cc(CCC(=O)N(C)C)ccc34)[C@]12C)C(C)C	.	.	.	i	.	.	.	.	.	.	.	.

Assay outcomes (PubChem BioAssay)
